Data taken from ChEMBL document CHEMBL4196176, “Structure-Based Design of MptpB Inhibitors That Reduce Multidrug-Resistant Mycobacterium tuberculosis Survival and Infection Burden in Vivo” (J Med Chem, 2018).

Experiments:
[1] = Inhibition of Mycobacterium tuberculosis H37Rv His-tagged ptpA expressed in Escherichia coli BL21(DE3) using pNPP as substrate preincubated for 15 mins followed by substrate addition and measured after 15 mins
Method in brief: (§1)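 His-tagged MptpA/MptpB expressed in E. coli BL21(DE3); VHR and hPTP1B purified as GST fusions with the tag cleaved. 0.5 μg protein in Tris/BisTris/acetate buffer (pH 7 MptpB, 6.5 MptpA, 6 hPTP1B, 5 VHR) with compound at 0–250 μM, 15 min at room temperature. pNPP added to 0.35 mM for 15 min, quenched with NaOH, read at 405 nm against a pNP curve. No-enzyme blanks.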

[2] = target: T1, Tyrosine-protein phosphatase non-receptor type 1 (Homo sapiens, UniProt P18031); assay: Inhibition of human PTP1B using pNPP as substrate preincubated for 15 mins followed by substrate addition and measured after 15 mins
T1 sequence (P18031 whole entry): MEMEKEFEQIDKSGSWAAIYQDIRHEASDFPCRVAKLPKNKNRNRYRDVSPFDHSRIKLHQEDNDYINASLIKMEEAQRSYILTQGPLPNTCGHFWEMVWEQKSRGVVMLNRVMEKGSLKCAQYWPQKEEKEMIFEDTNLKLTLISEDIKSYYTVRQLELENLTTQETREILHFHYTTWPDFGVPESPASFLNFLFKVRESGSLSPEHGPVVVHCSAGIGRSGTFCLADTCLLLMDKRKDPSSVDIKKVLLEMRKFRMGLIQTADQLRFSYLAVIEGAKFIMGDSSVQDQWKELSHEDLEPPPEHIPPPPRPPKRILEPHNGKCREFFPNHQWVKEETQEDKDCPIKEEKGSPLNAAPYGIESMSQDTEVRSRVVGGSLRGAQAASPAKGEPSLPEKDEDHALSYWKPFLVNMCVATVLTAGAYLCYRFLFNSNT

[3] = target: Dual specificity protein phosphatase 3 (Homo sapiens, UniProt P51452); assay: Inhibition of human VHR using pNPP as substrate preincubated for 15 mins followed by substrate addition and measured after 15 mins; method in brief: as §1
Dual specificity protein phosphatase 3, sequence (P51452 whole entry): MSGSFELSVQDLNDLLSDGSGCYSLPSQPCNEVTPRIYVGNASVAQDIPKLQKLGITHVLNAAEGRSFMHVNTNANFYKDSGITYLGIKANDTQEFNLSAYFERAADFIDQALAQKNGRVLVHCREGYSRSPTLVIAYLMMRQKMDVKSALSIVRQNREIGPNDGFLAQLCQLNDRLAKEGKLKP

J774.A1 [4] = assay: Cytotoxicity against mouse J774A.1 cells assessed as reduction in cell viability at 50 to 150 uM after 24 hrs by MTT assay; format: cell-based; conditions: j774.a1, 24 h
Method in brief: (§2)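 MTT viability assay in J774A.1 cells seeded at 6 × 10^3/well and adhered overnight. Inhibitor in DMSO or DMSO only added for 24 h. MTT (5 mg/mL in PBS) added for 4 h, formazan dissolved in DMSO with Sorensen's glycine buffer, absorbance read at 570 nm.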

Cavia porcellus [5] = assay: Cmax in Dunkin Hartley guinea pig at 2.5 mg/kg, ip after 0.5 hrs post dose; format: ADME, organism-based; set-up: dose 2.5 mg/kg, route intraperitoneal; conditions: in vivo
Cavia porcellus [6] = assay: Half life in Dunkin Hartley guinea pig at 2.5 mg/kg, ip; format: ADME, organism-based; conditions: in vivo
Cavia porcellus [7] = assay: AUCinfinity in Dunkin Hartley guinea pig at 2.5 mg/kg, ip; format: ADME, organism-based; set-up: dose 2.5 mg/kg, time infinity, route intraperitoneal; conditions: in vivo
Cavia porcellus [8] = assay: Cmax in Dunkin Hartley guinea pig at 5 mg/kg, po after 0.25 hrs post dose; format: ADME, organism-based; set-up: dose 5 mg/kg, route oral; conditions: in vivo, BLD = below limit of detection
Cavia porcellus [9] = assay: Half life in Dunkin Hartley guinea pig at 5 mg/kg, po; format: ADME, organism-based; conditions: in vivo, BLD = below limit of detection
Cavia porcellus [10] = assay: AUCinfinity in Dunkin Hartley guinea pig at 5 mg/kg, po; format: ADME, organism-based; set-up: dose 5 mg/kg, time infinity, route oral; conditions: in vivo, BLD = below limit of detection
Cavia porcellus [11] = assay: Oral bioavailability in Dunkin Hartley guinea pig at 5 mg/kg; format: ADME, organism-based; conditions: in vivo
[12] = target: T2, Phosphotyrosine protein phosphatase (Mycobacterium tuberculosis, UniProt A0A045ISB3); assay: Inhibition of Mycobacterium tuberculosis H37Rv His-tagged ptpB expressed in Escherichia coli BL21(DE3) using pNPP as substrate preincubated for 15 mins followed by substrate addition and measured after 15 mins
T2 sequence (A0A045ISB3 whole entry): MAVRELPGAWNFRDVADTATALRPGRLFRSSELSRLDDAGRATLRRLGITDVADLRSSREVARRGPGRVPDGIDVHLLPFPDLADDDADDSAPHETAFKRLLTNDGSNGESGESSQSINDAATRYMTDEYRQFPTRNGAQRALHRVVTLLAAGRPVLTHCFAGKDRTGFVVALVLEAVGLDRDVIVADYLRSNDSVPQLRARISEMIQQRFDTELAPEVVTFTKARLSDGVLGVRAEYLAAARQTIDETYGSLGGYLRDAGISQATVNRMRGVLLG

J774.A1 [13] = assay: Cytotoxicity against mouse J774A.1 cells assessed as reduction in cell viability at >100 uM after 24 hrs by MTT assay; format: cell-based; conditions: j774.a1, 24 h; method in brief: as §2
Cavia porcellus [14] = assay: Cmax in Dunkin Hartley guinea pig at 1.25 mg/kg, ip after 0.5 hrs post dose; format: ADME, organism-based; set-up: dose 1.25 mg/kg, route intraperitoneal; conditions: in vivo
Cavia porcellus [15] = assay: Half life in Dunkin Hartley guinea pig at 1.25 mg/kg, ip; format: ADME, organism-based; conditions: in vivo
Cavia porcellus [16] = assay: AUCinfinity in Dunkin Hartley guinea pig at 1.25 mg/kg, ip; format: ADME, organism-based; set-up: dose 1.25 mg/kg, time infinity, route intraperitoneal; conditions: in vivo
Cavia porcellus [17] = assay: Cmax in Dunkin Hartley guinea pig at 3.5 mg/kg, po after 0.25 hrs post dose; format: ADME, organism-based; set-up: dose 3.5 mg/kg, route oral; conditions: in vivo, BLD = below limit of detection
Cavia porcellus [18] = assay: Half life in Dunkin Hartley guinea pig at 3.5 mg/kg, po; format: ADME, organism-based; conditions: in vivo, BLD = below limit of detection
Cavia porcellus [19] = assay: AUCinfinity in Dunkin Hartley guinea pig at 3.5 mg/kg, po; format: ADME, organism-based; set-up: dose 3.5 mg/kg, route oral, time infinity; conditions: in vivo, BLD = below limit of detection
Cavia porcellus [20] = assay: Oral bioavailability in Dunkin Hartley guinea pig at 3.5 mg/kg; format: ADME, organism-based; conditions: in vivo

## O=C(O)c1noc(-c2ccccc2)c1-c1cccc(-c2cc(Cl)c(O)c(Cl)c2)c1
[1]
  IC50: 33.7 µM
[2]
  IC50: 127 µM
[3]
  IC50: 10.5 µM
J774.A1 [4]
  Activity: Non-Toxic
Cavia porcellus [5]
  Cmax: 3714 ng/mL
Cavia porcellus [6]
  t1/2: 0.7 h
Cavia porcellus [7]
  AUC: 4968 ng·h/mL
Cavia porcellus [8]
  Cmax: Bld
Cavia porcellus [9]
  t1/2: Bld
Cavia porcellus [10]
  AUC: Bld
Cavia porcellus [11]
  F: < 4%

## Cc1cc(-c2cccc(-c3c(C(=O)O)noc3-c3ccccc3)c2)cc(C)c1O
[1]
  IC50: 36 µM
[2]
  IC50: > 100 µM
[3]
  IC50: 23.2 µM
Cavia porcellus [5]
  Cmax: 197 ng/mL
Cavia porcellus [6]
  t1/2: 1.4 h
Cavia porcellus [7]
  AUC: 399 ng·h/mL
Cavia porcellus [8]
  Cmax: Bld
Cavia porcellus [9]
  t1/2: Bld
Cavia porcellus [10]
  AUC: Bld
Cavia porcellus [11]
  F: < 2.5%

## O=C(O)c1noc(-c2ccccc2)c1-c1cccc(-c2ccc(O)c(Cl)c2)c1
[12]
  IC50: 0.9 µM
[1]
  IC50: 23.5 µM
[2]
  IC50: 213 µM
[3]
  IC50: 18.7 µM
J774.A1 [4]
  Activity: Non-Toxic
J774.A1 [13]
  Activity: > 23%

## O=C(O)c1noc(-c2ccccc2)c1-c1cccc(-c2cc(Cl)cc(Cl)c2)c1
[1]
  IC50: 6.5 µM
[2]
  IC50: 48 µM
[3]
  IC50: 12.3 µM
Cavia porcellus [14]
  Cmax: 746 ng/mL
Cavia porcellus [15]
  t1/2: 1.3 h
Cavia porcellus [16]
  AUC: 1742 ng·h/mL
Cavia porcellus [17]
  Cmax: Bld
Cavia porcellus [18]
  t1/2: Bld
Cavia porcellus [19]
  AUC: Bld
Cavia porcellus [20]
  F: < 13%

## O=C(O)c1cc(-c2ccccc2)on1
[12]
  IC50: > 500 µM

## O=C(O)c1noc(-c2ccccc2)c1-c1cccc(-c2cccc(O)c2)c1
[1]
  IC50: 95 µM
[2]
  IC50: > 100 µM
[3]
  IC50: 59 µM

## O=C(O)c1noc(-c2ccccc2)c1-c1cccc(-c2cc(Cl)c(O)c([N+](=O)[O-])c2)c1
[1]
  IC50: 30.2 µM
[2]
  IC50: 313 µM
[3]
  IC50: 13 µM
J774.A1 [4]
  Activity: Non-Toxic
